Measurements as given in ChEMBL document CHEMBL1136371, “The design of 8,8-dimethyl[1,6]naphthyridines as potential anticonvulsant agents” (Bioorg Med Chem Lett, 2003).

Key:
[1] = test system: Rattus norvegicus; experiment: Anticonvulsant activity by using rat MEST test at 2 mg/kg p.o. 2 hr post-dose; format: functional; settings: route oral
How it was run: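 Rat maximal electroshock seizure threshold (MEST) test. Oral dosing at 2 mg/kg, doses as free base; reference anticonvulsant given at 2.5 mg/kg p.o. Seizure threshold read 2 h post-dose as % increase versus vehicle-treated controls. Significance by Litchfield–Wilcoxon analysis.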

[2] = organism: Rattus norvegicus; experiment: Binding affinity at [3H]SB-204269 binding site expressed as pKi; format: functional
How it was run: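 Radioligand binding with [3H]SB-204269, reported as pKi. All determinations run in triplicate.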

[3] = organism: Rattus norvegicus; experiment: Compound tested for its ability to protect rat from hindlimb tonic seizures following a shock by using ALLFITrd quo; format: functional
How it was run: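 Rat supraMES model. Oral doses of 1, 10 and 30 mg/kg. At 4 h post-dose, a single corneal-electrode shock of 180 mA lasting 0.3 s was given. Protection from hindlimb tonic seizures was scored against control, and ED50 was derived by ALLFIT fitting.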

[4] = Plasma clearance was determined; format: ADME, organism-based; settings: rat
[5] = Oral bioavailability at the dose of 2 mg/kg in rat; format: ADME, organism-based; settings: in vivo
How it was run: (§1)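 Rat pharmacokinetics after iv and po administration. Oral bioavailability (Fpo) was measured with oral dosing at 2 mg/kg, and blood clearance (CLb) in mL/min/kg.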

[6] = Oral bioavailability; format: ADME, organism-based; settings: rat, in vivo; how it was run: as §1
[7] = Oral bioavailability in rat; format: ADME, organism-based; settings: in vivo; how it was run: as §1

SMILES | Increase [1] [%] | Log Ki [2] | also measured
COc1ccc(C(=O)Nc2cnc3c(c2)CN(C)CC3(C)C)cc1Br | 210 | -8.6 | –
COc1ccc(C(=O)Nc2cnc3c(c2)CN(C)CC3(C)C)cc1C#N | 110 | -7.3 | –
CN1Cc2cc(NC(=O)c3ccccc3)cnc2C(C)(C)C1 | 3 | -6.2 | –
COc1ccc(C(=O)Nc2cnc3c(c2)CNCC3(C)C)cc1F | – | -7.2 | –
CC(=O)c1ccc2c(c1)[C@H](NC(=O)c1ccc(F)cc1)[C@@H](O)C(C)(C)O2 [CARABERSAT] | 120 | – | ED50 [3]: 6.3 mg/kg
COc1ccc(C(=O)Nc2cnc3c(c2)CNCC3(C)C)cc1C(F)(F)F | 260 | -8.7 | ED50 [3]: 3.9 mg/kg; clearance [4]: 30 mL/min/kg; bioavailability [5]: > 50%
COc1ccc(C(=O)Nc2cnc3c(c2)CNCC3(C)C)cc1Cl | 260 | -8.1 | –
COc1ccc(C(=O)Nc2cnc3c(c2)CN(C)CC3(C)C)cc1C(F)(F)F | 570 | -8.8 | bioavailability [6]: 20%
COc1ccc(C(=O)Nc2cnc3c(c2)CN(C)CC3(C)C)cc1Cl | 380 | -8.5 | –
COc1ccc(C(=O)Nc2ccc3c(c2)CN(C)CC3)cc1C(F)(F)F | – | -8.9 | bioavailability [7]: 2%
CC(C)Oc1ccc(C(=O)Nc2cnc3c(c2)CNCC3(C)C)cc1C(F)(F)F | 15 | -8.4 | –
CCOc1ccc(C(=O)Nc2cnc3c(c2)CNCC3(C)C)cc1C(F)(F)F | 80 | -8.6 | –
CCOc1ccc(C(=O)Nc2cnc3c(c2)CN(C)CC3(C)C)cc1C(F)(F)F | 310 | -8.5 | –
COc1ccc(C(=O)Nc2cnc3c(c2)CNCC3(C)C)cc1Br | 260 | -8.7 | –
COc1ccc(C(=O)Nc2cnc3c(c2)CN(C)CC3(C)C)cc1F | – | -7.3 | –
